Source: ChEMBL document CHEMBL1629542, “Epigallocatechin gallate inactivates clinical isolates of herpes simplex virus” (Antimicrob Agents Chemother, 2008)
Calls of active or inactive are those of the source. The calls are words filed in the database; no cut-off is given here.

What was measured:
Human alphaherpesvirus 2 [1] = test: Antiviral activity against Human herpesvirus 2 isolate P2 infected in African green monkey CV1 cells assessed as log reduction viral titer at 50 uM; assay type: functional, CV-1
Summary of the method: (§1)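 HSV-2 (clinical swab isolates or strain 333) was grown in CV-1 cells and used as clarified supernatant. Virus was exposed to graded EGCG for 1 h in RPMI 1640 with 1% FCS, pH 7.4. Tenfold dilutions were titrated on CV-1 cells, three wells each, 5 days at 37°C, scoring CPE. TCID50 was calculated by Reed-Muench. IC99 was read graphically as 99% titer drop from the zero-concentration titer. Mean of three experiments.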

Human alphaherpesvirus 1 [2] = test: Antiviral activity against Human herpesvirus 1 F1 assessed as damage of viral particle at 100 uM after 2 hrs by electron microscopy; assay type: functional, organism-based
Human alphaherpesvirus 2 [3] = test: Antiviral activity against Human herpesvirus 2 isolate P22 infected in African green monkey CV1 cells assessed as log reduction in viral titer at 12.5 uM; assay type: functional, CV-1; summary of the method: as §1
Human alphaherpesvirus 1 [4] = test: Antiviral activity against Human herpesvirus 1 isolate P42 infected in African green monkey vero cells assessed as log reduction in viral titer at 50 uM; assay type: functional
Summary of the method: (§2)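 Laboratory HSV-1 F1 or patient-swab HSV-1 isolates were prepared as clarified Vero supernatants. They were incubated 1 h with a range of EGCG concentrations in RPMI 1640/1% FCS at pH 7.4. Titres were determined on Vero cells by 5-day CPE endpoint (Reed-Muench). IC99 was read graphically as 99% titre drop from untreated; mean ± SD, three experiments.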

Human alphaherpesvirus 1 [5] = test: Antiviral activity against Human herpesvirus 1 isolate P25 infected in African green monkey vero cells assessed as reduction in viral titer; assay type: functional, organism-based; conditions: Human alphaherpesvirus 1, isolate P25, Vero; summary of the method: as §2
Human alphaherpesvirus 2 [6] = test: Antiviral activity against Human herpesvirus 2 isolate P11 infected in African green monkey CV1 cells assessed as log reduction in viral titer at 100 uM within 20 mins; assay type: functional, CV-1
Summary of the method: (§3)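 HSV-2 clinical isolates from clarified CV-1 supernatants were held with 100 μM EGCG for timed intervals, from 10 min onward. Surviving virus was titrated on CV-1 cells by 10-fold dilution and 5-day CPE scoring, with TCID50 by Reed-Muench. Values are mean ± SD, three experiments.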

Human alphaherpesvirus 1 [7] = test: Antiviral activity against Human herpesvirus 1 isolate P32 infected in African green monkey vero cells assessed as log reduction in viral titer at 100 uM after 30 mins; assay type: functional
Summary of the method: (§4)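 In the time course, HSV-1 clinical isolates (clarified Vero supernatants) were exposed to 100 μM EGCG for varying times up to 60 min. Residual infectivity was then titrated on Vero cells by 5-day CPE endpoint with Reed-Muench calculation. Mean ± SD of three separate experiments.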

Human alphaherpesvirus 2 [8] = test: Antiviral activity against Human herpesvirus 2 isolate P27 infected in African green monkey CV1 cells assessed as log reduction in viral titer at 12.5 uM; assay type: functional, CV-1; summary of the method: as §1
Human alphaherpesvirus 1 [9] = test: Binding affinity to Envelope glycoprotein B in Human herpesvirus 1 F1 assessed as macromolecular complex formation by SDS-PAGE
Summary of the method: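 Purified HSV-1 gB or gD (500 to 700 μg/ml) was incubated with EGCG (250 μg/ml; 545 μM) in 0.1 M potassium phosphate, pH 7.0, at 35°C for 24 h. Products were denatured at 50°C for 15 min in sample buffer and run on 6.5% SDS-PAGE. Bands were stained with Coomassie blue to detect higher-molecular-weight complexes.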

Human alphaherpesvirus 2 [10] = test: Antiviral activity against Human herpesvirus 2 strain 333 infected in African green monkey vero cells assessed as log reduction in viral titer at 100 uM after 60 mins; assay type: functional
Summary of the method: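 Lab strain HSV-2 333 was grown and titrated either in CV-1 cells or in Vero cells. Virus was incubated with 100 μM EGCG for 60 min, then titrated as tenfold dilutions for 5 days at 37°C with CPE scoring. Reed-Muench TCID50 of treated versus control virus gave the titer decrease. Mean of three experiments.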

Human alphaherpesvirus 1 [11] = test: Antiviral activity against Human herpesvirus 1 isolate P32 infected in African green monkey vero cells assessed as log reduction in viral titer at 50 uM; assay type: functional; summary of the method: as §2
Human alphaherpesvirus 1 [12] = test: Antiviral activity against Human herpesvirus 1 isolate P38 infected in African green monkey vero cells assessed as log reduction in viral titer at 100 uM after 30 mins; assay type: functional; summary of the method: as §4
Human alphaherpesvirus 1 [13] = test: Antiviral activity against Human herpesvirus 1 isolate P38 infected in African green monkey vero cells assessed as log reduction in viral titer at 100 uM after 40 to 60 mins; assay type: functional; summary of the method: as §4
Human alphaherpesvirus 1 [14] = test: Antiviral activity against Human herpesvirus 1 isolate P15 infected in African green monkey vero cells assessed as reduction in viral titer; assay type: functional, organism-based; conditions: Human alphaherpesvirus 1, isolate P15, Vero; summary of the method: as §2
Human alphaherpesvirus 1 [15] = test: Antiviral activity against Human herpesvirus 1 F1 infected in African green monkey vero cells assessed as reduction in viral titer; assay type: functional, organism-based; conditions: Human alphaherpesvirus 1, F1, Vero; summary of the method: as §2
Human alphaherpesvirus 2 [16] = test: Antiviral activity against Human herpesvirus 2 isolate P27 infected in African green monkey CV1 cells assessed as log reduction in viral titer at 100 uM within 20 mins; assay type: functional, CV-1
Summary of the method: (§5)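 Time course: clarified CV-1 supernatant of HSV-2 (clinical isolates or strain 333) was exposed to 100 μM EGCG for increasing times. It was then titrated by tenfold dilution on CV-1 cells, three wells per dilution, for 5 days at 37°C with CPE read-out. Reed-Muench TCID50 was compared with the untreated titer. Mean of three separate experiments.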

Human alphaherpesvirus 2 [17] = test: Antiviral activity against Human herpesvirus 2 isolate P11 infected in African green monkey CV1 cells; assay type: functional, organism-based; conditions: Human alphaherpesvirus 2, isolate P11, CV-1
Summary of the method: (§6)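 HSV-2 patient-swab isolates were grown as clarified CV-1 supernatants and incubated 1 h with a range of EGCG concentrations (RPMI 1640/1% FCS, pH 7.4). They were titrated on CV-1 cells from 10-fold dilutions by 5-day CPE at 37°C, with Reed-Muench TCID50. IC99 was derived graphically as 99% reduction from zero-drug titre; mean ± SD, three experiments.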

Human alphaherpesvirus 2 [18] = test: Antiviral activity against Human herpesvirus 2 isolate P22 infected in African green monkey CV1 cells assessed as log reduction in viral titer at 100 uM within 20 mins; assay type: functional, CV-1; summary of the method: as §5
Human alphaherpesvirus 2 [19] = test: Antiviral activity against Human herpesvirus 2 isolate P12 infected in African green monkey CV1 cells assessed as log reduction in viral titer at 100 uM within 20 mins; assay type: functional, CV-1; summary of the method: as §3
Human alphaherpesvirus 2 [20] = test: Antiviral activity against Human herpesvirus 2 isolate P47 infected in African green monkey CV1 cells; assay type: functional, organism-based; conditions: Human alphaherpesvirus 2, isolate P47, CV-1; summary of the method: as §1
Human alphaherpesvirus 2 [21] = test: Antiviral activity against Human herpesvirus 2 isolate P12 infected in African green monkey CV1 cells assessed as log reduction viral titer at 50 uM; assay type: functional, CV-1; summary of the method: as §6
Human alphaherpesvirus 1 [22] = test: Antiviral activity against Human herpesvirus 1 isolate P25 infected in African green monkey vero cells assessed as reduction in viral titer at 100 uM; assay type: functional, organism-based; summary of the method: as §2
Human alphaherpesvirus 1 [23] = test: Antiviral activity against Human herpesvirus 1 isolate P38 infected in African green monkey vero cells assessed as reduction in viral titer; assay type: functional, organism-based; conditions: Human alphaherpesvirus 1, isolate P38, Vero; summary of the method: as §2
Human alphaherpesvirus 2 [24] = test: Antiviral activity against Human herpesvirus 2 strain 333 infected in African green monkey CV-1 cells assessed as log reduction in viral titer at 100 uM after 20 mins; assay type: functional; summary of the method: as §5
Human alphaherpesvirus 2 [25] = test: Antiviral activity against Human herpesvirus 2 isolate P2 infected in African green monkey CV1 cells assessed as log reduction in viral titer at 12.5 uM; assay type: functional, CV-1; summary of the method: as §1
Human alphaherpesvirus 1 [26] = test: Antiviral activity against Human herpesvirus 1 isolate P56 infected in African green monkey vero cells assessed as log reduction in viral titer at 100 uM after 30 mins; assay type: functional; summary of the method: as §4

SMILES: O=C(O[C@@H]1Cc2c(O)cc(O)cc2O[C@@H]1c1cc(O)c(O)c(O)c1)c1cc(O)c(O)c(O)c1 [EPIGALOCATECHIN GALLATE]
- FC (Human alphaherpesvirus 2 [1]): >4
- Activity (Human alphaherpesvirus 1 [2]): Active
- FC (Human alphaherpesvirus 2 [3]): >=2
- FC (Human alphaherpesvirus 1 [4]): 2
- IC99 (Human alphaherpesvirus 1 [5]): 45.4 µM
- FC (Human alphaherpesvirus 2 [6]): 3
- FC (Human alphaherpesvirus 1 [7]): 2
- FC (Human alphaherpesvirus 2 [8]): >=2
- Activity (Human alphaherpesvirus 1 [9]): Active
- FC (Human alphaherpesvirus 2 [10]): 4
- FC (Human alphaherpesvirus 1 [11]): 2
- FC (Human alphaherpesvirus 1 [12]): 2
- FC (Human alphaherpesvirus 1 [13]): 3
- IC99 (Human alphaherpesvirus 1 [14]): 48.4 µM
- IC99 (Human alphaherpesvirus 1 [15]): 72.3 µM
- FC (Human alphaherpesvirus 2 [16]): 3
- IC99 (Human alphaherpesvirus 2 [17]): 12.5 µM
- FC (Human alphaherpesvirus 2 [18]): 3
- FC (Human alphaherpesvirus 2 [19]): 3
- IC99 (Human alphaherpesvirus 2 [20]): 12.5 µM
- FC (Human alphaherpesvirus 2 [21]): >4
- Activity (Human alphaherpesvirus 1 [22]): Active
- IC99 (Human alphaherpesvirus 1 [23]): 48.2 µM
- FC (Human alphaherpesvirus 2 [24]): >=3
- FC (Human alphaherpesvirus 2 [25]): >=2
- FC (Human alphaherpesvirus 1 [26]): 2
